Screening results (PubChem)
In the library only some 2.4% were active in any assay of this set; here they are far more common.
LMPTP block: LMPTP (human) inhibition; P24666; recombinant LMPTP-A, OMFP fluorogenic substrate, fluorescence intensity; inhibition, % at 20 µM; 360,000 compounds, 0.22% hits; AID 651560;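 active means compounds that cut the enzyme signal by at least half of the control window in the single-dose screen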;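 further: plate controls were DMSO wells with enzyme plus substrate for no effect and substrate without enzyme for full effect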
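Test system – LMPTP-A phosphatase enzyme · Quantity – 0.625 nM LMPTP-A final · Reagent – OMFP substrate, 400 µM final · Dosing – one test concentration per compound, 20 µM, with 3% DMSO overall · Timing – 50 min enzyme reaction at room temperature, protected from light · Detection – fluorescence intensity · Controls – substrate-only low control, DMSO enzyme-plus-substrate high control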
DNMT1 inh: inhibitors of human DNMT1; P26358; DNMT1 molecular beacon, Hinp1I cleavage, fluorescence; inhibition (reported as % activation of signal), % at 10 µM; 360,000 compounds, 0.83% hits; AID 588458; in the data active means inhibition above about 50%
STEP inh: blocks human striatal-enriched tyrosine phosphatase | recombinant STEP, OMFP fluorogenic substrate, fluorescence | inhibition, % at 20 µM | 360,000 compounds, 0.25% hits | AID 588621;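 active means inhibition at 20 µM, scaled per plate between control wells, above about 37%, limit read from the data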;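 further: 0% = DMSO with enzyme and substrate and 100% = substrate only without enzyme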
Target sequence (P54829 whole entry, looked up): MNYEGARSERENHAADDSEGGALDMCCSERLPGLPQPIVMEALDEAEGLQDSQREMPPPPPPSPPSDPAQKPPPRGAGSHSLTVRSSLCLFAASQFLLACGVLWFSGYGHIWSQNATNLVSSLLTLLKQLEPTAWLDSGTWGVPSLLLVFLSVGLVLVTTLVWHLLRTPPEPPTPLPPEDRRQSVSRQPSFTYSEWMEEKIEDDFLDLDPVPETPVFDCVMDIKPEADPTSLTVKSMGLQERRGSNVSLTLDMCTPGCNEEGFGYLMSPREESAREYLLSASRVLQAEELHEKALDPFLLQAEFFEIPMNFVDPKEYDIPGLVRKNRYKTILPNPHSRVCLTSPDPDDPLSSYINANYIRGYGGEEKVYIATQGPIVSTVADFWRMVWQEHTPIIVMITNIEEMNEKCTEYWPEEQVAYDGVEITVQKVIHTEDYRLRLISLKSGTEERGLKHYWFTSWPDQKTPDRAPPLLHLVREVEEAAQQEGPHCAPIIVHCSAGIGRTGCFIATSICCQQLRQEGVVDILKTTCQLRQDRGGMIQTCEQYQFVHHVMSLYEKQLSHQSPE
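Measure: Control-normalized % inhibition with plate pattern correction | Test system: STEP phosphatase, cell-free reaction | Medium: pH 6.0 Bis-Tris with DTT and Tween 20 | Technique: Fluorescence, 480/540 nm | Times: Reaction 20 min, ambient temperature | Doses: Single compound dose of 20 µM, 1% DMSO final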
NadD inh: inhibitors of Staphylococcus aureus NadD; inhibition, % at 20 µM; 360,000 compounds, 0.78% hits; purified NadD enzyme, colorimetric absorbance read-out; in the data active means inhibition above about 26%
SUMO1 PPI mod: alters human SUMO1 binding to SIM partners; P63165; SUMO1 binding to a labelled peptide, TR-FRET, 1 h; inhibition, % at 20 µM; 360,000 compounds, 0.33% hits; AID 602429; in the data active means inhibition above about 37%
Scp1 inh: blocks human Scp-1 phosphatase activity; inhibition, % at 20 µM; Recombinant Scp1, phosphopeptide, malachite green phosphate absorbance; 340,000 compounds, 0.88% hits; Q9GZU7;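 active means inhibition above about 50% at 20 µM, limit read from the data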;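 further: plate controls were DMSO wells with enzyme for no effect and wells lacking enzyme for full effect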
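System: truncated SCP-1 phosphatase (76-261aa); medium: Tris acetate buffer pH 5.5 with MgCl2 and Tween-20; incubation: 45 min room-temperature reaction, 5 min colour, 30 min stabiliser; compound: single 20 µM dose, 1% DMSO; reagent: Phosphorylated 17-residue peptide substrate; read-out: % inhibition at 20 µM; technique: colorimetric free-phosphate detection, absorbance 630 nm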
* = called active by the depositor; . = no result shown.

SMILES	LMPTP block	DNMT1 inh	STEP inh	NadD inh	SUMO1 PPI mod	Scp1 inh
CCOC(=O)COc1cc2c(C(=O)OCC)c(C)oc2cc1Br	1	2	1	-3	-1	-7
COc1ccc(OC)c(C2CC(=O)c3c([nH]c(C(=O)OCC4CCCO4)c3C)C2)c1 (stereo not given)	2	-3	4	-1	5	-13
Cc1cnn(-c2cc(N/N=C/c3ccccc3Cl)ncn2)c1	1	46	9	15	-1	7
Cc1cnc(CNC(=O)C2(C)CCCN2CC(C)C)cn1 (stereo not given)	-2	5	-6	-4	-5	.
O=[N+]([O-])c1ccccc1Oc1ccc(S(=O)(=O)N2CCOCC2)cc1	0	-1	-2	-6	-41	-1
Cc1c(Br)c(O)c(Br)c(O)c1/C=N/n1c(-c2ccccc2)n[nH]c1=S	-1	1	1	1	11	90*
Cc1ccc(C)n1Cc1ccc(C(=O)O)cc1	21	106*	93*	3	23	114*
Cc1cc(N2CCN(C(C(=O)NC3CCCC3)c3ccco3)CC2)c2ccccc2n1 (stereo not given)	56*	.	.	.	6	.
Nc1ccc(C(=O)N/N=C\c2cc(N=Nc3cccc4ccccc34)ccc2O)cc1	4	44	10	41*	65*	38
NC1=NC[C@@H](CC2CCCCC2)N1CCc1cc(C(F)(F)F)cc(C(F)(F)F)c1	-1	62*	4	9	-84	16
CCCN1C(=O)CC(c2ccc(OC)c(OC)c2)C1=O (stereo not given)	47*	-3	-1	1	2	.
Cc1nc(COC(=O)c2cc(O)c3ccccc3c2O)cs1	1	-12	-4	-1	-19	69*
Oc1ccccc1/C=N/Nc1cc(N2CCCC2)nc(N2CCCC2)n1	8	58*	8	16	33	-30
O=C(OCC(=O)N1CCN(C(=O)c2ccco2)CC1)c1cc(-c2ccc(Cl)c(Cl)c2Cl)nc2ccccc12	3	-13	2	13	64*	-7
COc1ccc(NC(=O)/C(=C\c2ccc(OC)c(OC)c2)NC(=O)c2ccco2)cc1	0	0	-2	-3	-14	13
CC(C)CCOc1ncnc2c1sc1nc3c(cc12)CSC(C)(C)C3	0	3	-1	-1	44*	-4
COc1ccc2nc3cc(Cl)ccc3c(Nc3cc(CN4CCCC4)c(O)c(CN4CCCC4)c3)c2n1	50*	65*	14	-62	-60	.
C=CCOc1ccccc1CN(C(=O)CCl)c1ccc2c(c1)OCO2	0	79*	-1	0	-2	-10
O=C1CCCN1CCCNc1nc(NCc2cccs2)nc2ccsc12	74*	0	1	4	1	.
O=C1NC(=S)N(c2cccc(Cl)c2)C12CCCCC2	-1	2	1	-3	4	-10
CCn1c(SCC(=O)Nc2ccc(C)cc2)nnc1-c1ccccn1	0	1	-2	-2	4	1
CCOC(=O)c1c(C)[nH]c(C(=O)N/N=C/c2cc([N+](=O)[O-])ccc2O)c1C	65*	0	5	33*	-12	-7
Oc1ccc2ccccc2c1/C=N/Nc1ccccc1	0	-27	52*	0	-3	-17
COc1ccc(C(=O)Nc2ccc(NC(=O)Cc3ccccc3)cn2)cc1	-2	-4	11	-2	3	3
CC1=NN(c2ccccc2)C(=O)/C1=C/C=C/C=C/N(C)C	33	-1	17	6	-122	-5
SMILES	LMPTP block	DNMT1 inh	STEP inh	NadD inh	SUMO1 PPI mod	Scp1 inh
Cc1cc(NS(=O)(=O)c2ccc(Nc3nc(-c4sc(N)nc4C)cs3)cc2)no1	12	86*	2	37*	51*	23
O=C1/C(=C\c2ccccn2)SC(=S)N1c1ccc(S(=O)(=O)Nc2nccs2)cc1	4	-5	8	44*	7	2
O=C(COc1ccccc1)Nc1cccc2c1CCCC2	1	2	6	-4	0	1
O=C(O)c1ccc(-n2ncc3c2/C(=C/c2cccc([N+](=O)[O-])c2)CC3)cc1	34	6	6	11	-1	45
COc1cccc(CNC(=O)CN2C(=O)CSc3ccc(S(=O)(=O)N4CCCC4)cc32)c1	0	-1	1	3	-2	-3
C#CC(C)(CC)NC(=O)c1cc2cccc(CC=C)c2oc1=O (stereo not given)	0	4	-2	-9	-4	3
O=C(NCc1ccc(F)cc1)C1CCCN(C(=O)NCc2ccccc2)C1 (stereo not given)	-2	1	0	-2	3	-2
Cn1c(=O)cc(OCC(=O)NCCc2ccc(Cl)cc2)c2ccccc21	-2	1	-1	-8	1	-6
O=C(COC(=O)c1ccc(S(=O)(=O)NCc2ccco2)cc1)NCc1ccc(F)cc1	1	1	-3	3	2	4
CC(NC(=O)Nc1ccccc1F)C(C)(C)C (stereo not given)	0	1	-3	1	3	-3
CC(=O)c1cc(C#N)c(N2CCOCC2)nc1C	-1	0	-1	0	-2	-5
CC(NC(=O)c1ccco1)C(=O)OC(C)C(=O)NCc1ccccc1 (stereo not given)	0	-1	-8	-4	-3	-5
Cc1cc(C)c2c(c1)NC(c1cc3c(cc1Br)OCO3)C1CC=CC21 (stereo not given)	1	-5	2	37*	0	4
O=S(=O)(O)c1cc(O)c2c(O)c(N=Nc3cc(Cl)ccc3O)c(S(=O)(=O)O)cc2c1	102*	85*	101*	-1	84*	83*
Brc1cc2c(cc1C1Nc3ccccc3C3C=CCC31)OCO2 (stereo not given)	3	-27	1	19	-3	1
CCN(CC)c1ccc(-c2nn3c(-c4n[nH]c5c4CCC5)nnc3s2)cc1	10	23	10	54*	-6	15
CC(C)(C)NC(=O)C(c1ccco1)N(C(=O)Cn1nnc(-c2ccc(F)cc2)n1)c1ccccc1F (stereo not given)	2	1	1	-10	1	-11
Nc1ccc(NC(=O)c2ccc(C(=O)Nc3ccc(N)cc3)cc2)cc1	6	-22	39	9	59*	-10
CC(C)[C@H](NC(N)=O)C(=O)Nc1cccc([N+](=O)[O-])c1	0	-2	-2	-4	0	-3
Cc1csc(C(C)N(C)C(=O)c2ccc(OC3CCN(Cc4ccccn4)CC3)cc2)n1 (stereo not given)	-1	-1	2	1	0	-5
O=C1c2ccccc2C(c2nnnn2Cc2ccccc2)N1CCc1c[nH]c2ccccc12 (stereo not given)	0	.	.	-7	0	.
